In ChEMBL document CHEMBL5712889, “Neuronal activity controls Bdnf expression via Polycomb de-repression and CREB/CBP/JMJD3 activation in mature neurons” (Nat Commun, 2016):
Calls of active or inactive are those of the source.

Key:
Format in all cases: functional, cell-based
Hippocampal neurone [1] = assay: Anti-neuronal activity against hippocampal neuron in Wistar rat assessed as H3K27Ac promoters I by qPCR assay analysis
In short: (§1)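 E18 Wistar rat hippocampal neurons were cultured 15 DIV and stimulated with 20 µM NMDA for 5 min, then the medium was replaced. Cells were crosslinked with 1% formaldehyde for 10 min at 37 °C and chromatin sonicated to 400–700 bp. 100 µg protein per overnight immunoprecipitation at 4 °C, with rabbit IgG as negative control. Promoter DNA was quantified by qPCR against unstimulated controls; n = independent cultures.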

Hippocampal neurone [2] = assay: Anti-neuronal activity against hippocampal neuron in Wistar rat assessed as blocked recruitment of CBP by qPCR assay analysis; in short: as §1
Hippocampal neurone [3] = assay: Anti-neuronal activity against hippocampal neuron in Wistar rat assessed as active CREB was found at the BDNF promoters by qPCR assay analysis; in short: as §1
Hippocampal neurone [4] = assay: Anti-neuronal activity against hippocampal neuron in Wistar rat assessed as blocked transcriptional activation of promoters II by qPCR assay analysis
In short: (§2)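 Rat hippocampal cultures (15 DIV) were pretreated for 1 h with 10 µM SB203580 (p38 inhibitor), then given 20 µM NMDA for 5 min. Bdnf transcripts were measured by RT-qPCR 30 min after NMDA, using 0.5 µM primers and Gapdh, GusB and Pgk1 as reference genes. Samples were compared with non-stimulated controls; n = independent cultures.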

Hippocampal neurone [5] = assay: Anti-neuronal activity against hippocampal neuron in Wistar rat assessed as impaired recruitment of JMJD3 by qPCR assay analysis; in short: as §1
Hippocampal neurone [6] = assay: Anti-neuronal activity against hippocampal neuron in Wistar rat assessed as higher levels of H3K27Me3 at promoter II by qPCR assay analysis; in short: as §1
Hippocampal neurone [7] = assay: Anti-neuronal activity against hippocampal neuron in Wistar rat assessed as blocked transcriptional activation of promoters VI by qPCR assay analysis; in short: as §2
Hippocampal neurone [8] = assay: Anti-neuronal activity against hippocampal neuron in Wistar rat assessed as blocked H3K27Me3 demethylation at promoters VI by qPCR assay analysis; in short: as §1
Hippocampal neurone [9] = assay: Anti-neuronal activity against hippocampal neuron in Wistar rat assessed as H3K27Ac promoters VI by qPCR assay analysis; in short: as §1
Hippocampal neurone [10] = assay: Anti-neuronal activity against hippocampal neuron in Wistar rat assessed as blocked H3K27Me3 demethylation at promoters IV by qPCR assay analysis; in short: as §1
Hippocampal neurone [11] = assay: Anti-neuronal activity against hippocampal neuron in Wistar rat assessed as H89 blocked CREB phosphorylation at Serine 133 by western blot analysis

Measured: Activity

O=C(Nc1ccc(Cl)cc1)c1cc2ccccc2cc1O
not listed: Hippocampal neurone [11]
active: all other assays above

O=S(=O)(NCCNC/C=C/c1ccc(Br)cc1)c1cccc2cnccc12
active: Hippocampal neurone [11]
